From ChEMBL document CHEMBL1132403, “Prospective identification of biologically active structures by topomer shape similarity searching” (J Med Chem, 1999)

Target: T1, Type-1 angiotensin II receptor B (Rattus norvegicus) (UniProt P29089)
T1 sequence (whole entry): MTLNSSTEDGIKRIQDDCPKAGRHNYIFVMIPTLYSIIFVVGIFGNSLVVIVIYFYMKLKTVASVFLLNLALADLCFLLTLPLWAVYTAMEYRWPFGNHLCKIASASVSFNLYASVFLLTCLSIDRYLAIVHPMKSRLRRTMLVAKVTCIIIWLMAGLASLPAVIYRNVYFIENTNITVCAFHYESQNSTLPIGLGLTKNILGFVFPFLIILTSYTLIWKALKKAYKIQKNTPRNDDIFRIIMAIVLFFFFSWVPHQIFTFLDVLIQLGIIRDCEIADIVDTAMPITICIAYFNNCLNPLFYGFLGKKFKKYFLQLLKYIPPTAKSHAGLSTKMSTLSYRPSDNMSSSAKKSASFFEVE
Test: Percent displacement of [125I]Sar, Ile-Angiotensin II (A II) binding to rat Angiotensin II receptor, type 1
Parameters: concentration or dose not given beside the values
Method in brief: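 Whole-cell competition binding on rat aortic smooth muscle cells expressing rat AT1, seeded 24 h before assay. Radioligand [125I]Sar,Ile-angiotensin II at 0.2 nM in DMEM pH 7.4 with 5 mM MgCl2, 1 mM EDTA and 0.1% BSA. Incubation 2 h at 25 °C with mild shaking. Nonspecific binding defined by 10 μM angiotensin II (final). Cells washed twice with PBS, lysed in 1% Triton X/0.1% BSA, and counted on a γ counter. Assay variability at least ±20%.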

Point of comparison: `CN(C)c1cnnc2ncn(Cc3cccc(-c4ccccc4C(=O)O)c3)c12`, Displacement 47%. Against it:
- Clc1nc2ccccc2n1Cc1ccc(-c2ccccc2Cc2nnn[nH]2)cc1 — lower, 31%
- O=C(O)c1cccc(-c2ccc(CN3C(=O)C(=O)c4c(Cl)ccc(Cl)c43)cc2)c1 — lower, 31%
- O=C1COc2cccnc2N1Cc1cccc(-c2cccc(Cc3nnn[nH]3)c2)c1 — lower, 21%
- CCOC(=O)c1cc2ccccc2n1Cc1cccc(-c2ccccc2CC(=O)O)c1 — lower, 30%
- CC(C)c1nc2ccccc2n1Cc1ccc(-c2ccccc2-c2nn[nH]n2)cc1 — higher, 69%
- CSc1nc2ccccc2n1Cc1ccc(-c2ccccc2Cc2nnn[nH]2)cc1 — lower, 38%
- c1ccc(-c2ccc(Cn3c(-c4cscn4)nc4ccccc43)cc2)c(Cc2nnn[nH]2)c1 — lower, 35%
- O=C(O)c1cccc(-c2ccc(Cn3c(C(F)(F)F)nc4ccccc43)cc2)c1 — lower, 33%
- CCCc1nccn1Cc1ccc(-c2ccccc2C(=O)O)cc1 — lower, 37%
